Laboratory results: ChEMBL document CHEMBL5705905, “Pharmacological targeting of kinases MST1 and MST2 augments tissue repair and regeneration” (Sci Transl Med, 2016)
pIC50, pKd: −log10 of the molar value.

What was measured:
[1] = target: Serine/threonine-protein kinase 36 (Homo sapiens) (UniProt Q9NRP7); assay: Inhibition of STK36 (unknown origin) assessed as remaining activity at 1 uM by Kinome scan method relative to control
[2] = target: Tyrosine-protein kinase receptor UFO (Homo sapiens) (UniProt P30530); assay: Inhibition of AXL (unknown origin) assessed as remaining activity at 1 uM by Kinome scan method relative to control
Chain of Tyrosine-protein kinase receptor UFO (Homo sapiens) (P30530 whole entry): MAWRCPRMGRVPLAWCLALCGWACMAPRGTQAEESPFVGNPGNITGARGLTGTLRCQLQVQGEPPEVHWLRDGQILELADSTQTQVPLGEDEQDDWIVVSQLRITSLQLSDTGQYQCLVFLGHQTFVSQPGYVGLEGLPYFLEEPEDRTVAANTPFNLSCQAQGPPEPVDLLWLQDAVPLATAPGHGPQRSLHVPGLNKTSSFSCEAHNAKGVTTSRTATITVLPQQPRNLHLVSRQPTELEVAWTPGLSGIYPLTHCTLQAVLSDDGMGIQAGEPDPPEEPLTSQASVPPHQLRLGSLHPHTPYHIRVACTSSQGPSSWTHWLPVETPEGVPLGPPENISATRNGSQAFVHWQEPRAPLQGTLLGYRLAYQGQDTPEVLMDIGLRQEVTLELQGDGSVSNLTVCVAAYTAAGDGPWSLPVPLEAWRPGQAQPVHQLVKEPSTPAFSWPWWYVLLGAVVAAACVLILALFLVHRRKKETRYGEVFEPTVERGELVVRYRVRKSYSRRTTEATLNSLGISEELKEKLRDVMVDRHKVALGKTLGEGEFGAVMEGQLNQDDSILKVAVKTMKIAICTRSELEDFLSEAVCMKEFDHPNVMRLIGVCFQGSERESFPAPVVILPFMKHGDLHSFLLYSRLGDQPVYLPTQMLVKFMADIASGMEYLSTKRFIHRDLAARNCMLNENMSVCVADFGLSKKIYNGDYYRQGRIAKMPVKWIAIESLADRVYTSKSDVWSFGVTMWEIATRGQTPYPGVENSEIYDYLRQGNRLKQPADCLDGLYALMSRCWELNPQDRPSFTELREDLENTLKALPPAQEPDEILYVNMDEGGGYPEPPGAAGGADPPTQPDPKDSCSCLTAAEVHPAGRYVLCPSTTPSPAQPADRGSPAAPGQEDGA
Summary of the method: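 Active-site-dependent competition-binding (KINOMEscan) panel of 468 kinases, test compound at 1 μM (from a 10 mM DMSO stock). Read-out is ctrl% = (test signal − positive control signal)/(negative control signal − positive control signal) × 100. DMSO is the negative control (100%) and a control compound is the positive control (0%). Lower ctrl% means tighter binding.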

[3] = AUC (0 to infinity) in male Sprague-Dawley rat at 10 mg/kg, po measured for 24 hrs by LC-MS/MS analysis; type: ADME, organism-based; settings: in vivo
Summary of the method: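 Sprague-Dawley rats, single intravenous or oral dose. Parameters (half-life, AUC, bioavailability) reported in a supplementary table.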

[4] = target: Phosphatidylinositol 4,5-bisphosphate 3-kinase catalytic subunit alpha isoform (Homo sapiens, UniProt P42336, H1047L); assay: Binding affinity to PIK3CA H1047L mutant (unknown origin) assessed as dissociation constant
Chain of Phosphatidylinositol 4,5-bisphosphate 3-kinase catalytic subunit alpha isoform (P42336 whole entry H1047L, canonical isoform): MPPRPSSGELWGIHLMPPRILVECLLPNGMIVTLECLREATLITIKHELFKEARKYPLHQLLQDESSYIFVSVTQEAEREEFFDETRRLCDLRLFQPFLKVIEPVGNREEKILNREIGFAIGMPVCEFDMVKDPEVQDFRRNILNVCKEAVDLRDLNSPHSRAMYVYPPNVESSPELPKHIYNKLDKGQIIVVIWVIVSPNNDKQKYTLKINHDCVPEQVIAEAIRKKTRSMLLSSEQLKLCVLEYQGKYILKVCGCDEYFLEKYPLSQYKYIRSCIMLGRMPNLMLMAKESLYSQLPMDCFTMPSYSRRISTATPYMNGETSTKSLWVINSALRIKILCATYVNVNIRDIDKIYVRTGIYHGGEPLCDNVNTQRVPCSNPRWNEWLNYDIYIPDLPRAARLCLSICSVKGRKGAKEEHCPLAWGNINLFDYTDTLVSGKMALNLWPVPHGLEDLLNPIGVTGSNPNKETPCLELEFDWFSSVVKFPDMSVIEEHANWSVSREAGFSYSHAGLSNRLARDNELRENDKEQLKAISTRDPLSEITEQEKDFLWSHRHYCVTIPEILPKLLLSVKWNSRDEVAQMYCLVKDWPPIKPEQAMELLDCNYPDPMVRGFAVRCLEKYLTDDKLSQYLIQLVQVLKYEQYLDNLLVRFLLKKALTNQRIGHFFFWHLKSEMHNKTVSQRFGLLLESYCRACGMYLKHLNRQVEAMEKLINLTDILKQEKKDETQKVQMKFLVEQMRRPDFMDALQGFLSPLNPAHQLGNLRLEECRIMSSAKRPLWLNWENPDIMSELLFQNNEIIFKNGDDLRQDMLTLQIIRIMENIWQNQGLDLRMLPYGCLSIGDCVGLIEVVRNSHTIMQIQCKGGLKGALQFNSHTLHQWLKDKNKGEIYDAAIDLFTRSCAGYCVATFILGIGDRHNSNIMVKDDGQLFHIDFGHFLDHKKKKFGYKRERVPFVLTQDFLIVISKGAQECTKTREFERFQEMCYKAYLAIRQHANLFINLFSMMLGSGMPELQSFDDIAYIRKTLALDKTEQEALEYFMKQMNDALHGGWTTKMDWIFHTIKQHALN

[5] = target: Serine/threonine-protein kinase SBK1 (Homo sapiens) (UniProt Q52WX2); assay: Inhibition of SBK1 (unknown origin) assessed as remaining activity at 1 uM by Kinome scan method relative to control
Chain of Serine/threonine-protein kinase SBK1 (Homo sapiens) (Q52WX2 whole entry): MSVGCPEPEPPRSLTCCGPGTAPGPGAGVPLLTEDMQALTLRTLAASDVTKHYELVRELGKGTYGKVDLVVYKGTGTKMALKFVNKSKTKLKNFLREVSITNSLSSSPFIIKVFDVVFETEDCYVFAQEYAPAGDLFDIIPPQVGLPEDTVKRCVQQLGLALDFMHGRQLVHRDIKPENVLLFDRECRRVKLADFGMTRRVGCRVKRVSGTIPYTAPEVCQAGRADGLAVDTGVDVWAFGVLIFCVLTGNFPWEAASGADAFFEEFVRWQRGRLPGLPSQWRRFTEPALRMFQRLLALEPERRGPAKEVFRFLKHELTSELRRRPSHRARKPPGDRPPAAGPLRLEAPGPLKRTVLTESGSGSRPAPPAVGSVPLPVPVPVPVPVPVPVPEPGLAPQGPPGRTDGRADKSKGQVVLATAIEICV

HepG2 = assay: Induction of apoptosis in human HepG2 cells overexpressing MST2 assessed as early apoptosis cells at 3 uM by annexinV staining (Rvb =13.6 %); type: functional
[6] = target: T1, Serine/threonine-protein kinase 4 (Homo sapiens, UniProt Q13043); assay: Inhibition of recombinant His-tagged full-length MST1 (unknown origin) expressing in Escherichia coli assessed as MOB1a phosphorylation level incubated for 30 min in the presence of 30 uM ATP by immunoblot analysis
T1 sequence (Q13043 whole entry): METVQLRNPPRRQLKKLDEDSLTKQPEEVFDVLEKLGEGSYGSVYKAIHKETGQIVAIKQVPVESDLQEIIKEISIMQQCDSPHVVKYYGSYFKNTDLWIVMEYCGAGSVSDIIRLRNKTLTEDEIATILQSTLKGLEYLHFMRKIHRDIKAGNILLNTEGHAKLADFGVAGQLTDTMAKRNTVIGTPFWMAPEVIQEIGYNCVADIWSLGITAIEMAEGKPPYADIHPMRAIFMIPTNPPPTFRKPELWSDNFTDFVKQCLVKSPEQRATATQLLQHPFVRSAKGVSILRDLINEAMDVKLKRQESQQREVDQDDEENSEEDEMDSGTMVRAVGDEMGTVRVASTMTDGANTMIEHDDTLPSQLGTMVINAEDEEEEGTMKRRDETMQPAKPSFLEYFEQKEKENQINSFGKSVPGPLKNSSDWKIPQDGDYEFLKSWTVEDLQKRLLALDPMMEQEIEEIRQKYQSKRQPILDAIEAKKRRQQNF

[7] = target: Calcium/calmodulin-dependent protein kinase type 1D (Homo sapiens) (UniProt Q8IU85); assay: Inhibition of CAMK1D (unknown origin) assessed as remaining activity at 1 uM by Kinome scan method relative to control
Chain of Calcium/calmodulin-dependent protein kinase type 1D (Homo sapiens) (Q8IU85 whole entry, looked up): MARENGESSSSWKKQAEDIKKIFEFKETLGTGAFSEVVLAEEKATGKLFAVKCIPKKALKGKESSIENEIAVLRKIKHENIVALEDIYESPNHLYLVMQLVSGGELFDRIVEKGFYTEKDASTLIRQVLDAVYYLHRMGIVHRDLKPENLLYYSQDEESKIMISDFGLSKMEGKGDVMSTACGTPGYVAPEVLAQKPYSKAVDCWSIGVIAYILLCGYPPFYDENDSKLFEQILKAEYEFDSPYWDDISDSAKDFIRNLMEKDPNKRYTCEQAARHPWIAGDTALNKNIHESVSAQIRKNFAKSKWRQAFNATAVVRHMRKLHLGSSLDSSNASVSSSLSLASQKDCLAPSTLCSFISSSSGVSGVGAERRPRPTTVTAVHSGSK
Summary of the method: (§1)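 Active-site-dependent competition-binding profiling (KINOMEscan) at 1 μM against a 468-kinase panel; compound supplied from a 10 mM DMSO stock. Read-out is ctrl% = (test signal − positive control signal)/(negative control signal − positive control signal) × 100. DMSO is the negative control (100%) and a control compound the positive control (0%). Lower ctrl% means tighter binding.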

[8] = target: Serine/threonine-protein kinase Sgk2 (Homo sapiens) (UniProt Q9HBY8); assay: Inhibition of SGK2 (unknown origin) assessed as remaining activity at 1 uM by Kinome scan method relative to control
[9] = target: Serine/threonine-protein kinase PAK 5 (Homo sapiens) (UniProt Q9P286); assay: Inhibition of PAK7 (unknown origin) assessed as remaining activity at 1 uM by Kinome scan method relative to control
[10] = target: Dual specificity mitogen-activated protein kinase kinase 6 (Homo sapiens) (UniProt P52564); assay: Inhibition of MEK6 (unknown origin) assessed as remaining activity at 1 uM by Kinome scan method relative to control
[11] = target: T1, Serine/threonine-protein kinase 4; assay: Inhibition of recombinant His-tagged full-length MST1 (unknown origin) expressing in Escherichia coli assessed as MOB1a phosphorylation level incubated for 30 min in the presence of 300 uM ATP by immunoblot analysis
[12] = tested on: Receptor-type tyrosine-protein kinase FLT3 (Homo sapiens), P36888 [UNDEFINED MUTATION]; assay: Inhibition of FLT3 ITD mutant (unknown origin) assessed as remaining activity at 1 uM by Kinome scan method relative to control
[13] = target: cAMP-dependent protein kinase catalytic subunit PRKX (Homo sapiens) (UniProt P51817); assay: Inhibition of PRKX (unknown origin) assessed as remaining activity at 1 uM by Kinome scan method relative to control
Chain of cAMP-dependent protein kinase catalytic subunit PRKX (Homo sapiens) (P51817 whole entry, canonical isoform): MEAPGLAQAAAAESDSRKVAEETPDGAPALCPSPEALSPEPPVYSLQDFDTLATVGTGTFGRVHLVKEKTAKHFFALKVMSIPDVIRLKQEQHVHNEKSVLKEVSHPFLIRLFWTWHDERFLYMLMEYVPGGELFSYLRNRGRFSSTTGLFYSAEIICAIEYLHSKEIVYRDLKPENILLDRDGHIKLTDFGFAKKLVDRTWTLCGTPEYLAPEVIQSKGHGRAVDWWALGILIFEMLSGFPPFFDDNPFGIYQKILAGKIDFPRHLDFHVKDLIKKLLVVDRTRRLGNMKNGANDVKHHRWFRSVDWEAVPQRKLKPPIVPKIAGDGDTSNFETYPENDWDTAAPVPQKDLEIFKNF

[14] = target: Casein kinase I isoform gamma-2 (Homo sapiens) (UniProt P78368); assay: Inhibition of CSNK1G2 (unknown origin) assessed as remaining activity at 1 uM by Kinome scan method relative to control; summary of the method: as §1
[15] = target: SRSF protein kinase 3 (Homo sapiens) (UniProt Q9UPE1); assay: Inhibition of SRPK3 (unknown origin) assessed as remaining activity at 1 uM by Kinome scan method relative to control
[16] = tested on: Epidermal growth factor receptor (Homo sapiens), P00533 [UNDEFINED MUTATION]; assay: Inhibition of EGFR L747-T751del/Sins mutant (unknown origin) assessed as remaining activity at 1 uM by Kinome scan method relative to control
[17] = target: Dual specificity protein kinase CLK3 (Homo sapiens) (UniProt P49761); assay: Inhibition of CLK3 (unknown origin) assessed as remaining activity at 1 uM by Kinome scan method relative to control; summary of the method: as §1
[18] = target: T1, Serine/threonine-protein kinase 4
[19] = target: Mitogen-activated protein kinase 9 (Homo sapiens) (UniProt P45984); assay: Inhibition of JNK2 (unknown origin) assessed as remaining activity at 1 uM by Kinome scan method relative to control
[20] = target: Dual specificity mitogen-activated protein kinase kinase 7 (Homo sapiens) (UniProt O14733); assay: Inhibition of MKK7 (unknown origin) assessed as remaining activity at 1 uM by Kinome scan method relative to control
[21] = target: Serine/threonine-protein kinase PRP4 homolog (Homo sapiens) (UniProt Q13523); assay: Inhibition of PRP4 (unknown origin) assessed as remaining activity at 1 uM by Kinome scan method relative to control
[22] = target: Serine/threonine-protein kinase STK11 (Homo sapiens) (UniProt Q15831); assay: Inhibition of LKB1 (unknown origin) assessed as remaining activity at 1 uM by Kinome scan method relative to control
Chain of Serine/threonine-protein kinase STK11 (Homo sapiens) (Q15831 whole entry): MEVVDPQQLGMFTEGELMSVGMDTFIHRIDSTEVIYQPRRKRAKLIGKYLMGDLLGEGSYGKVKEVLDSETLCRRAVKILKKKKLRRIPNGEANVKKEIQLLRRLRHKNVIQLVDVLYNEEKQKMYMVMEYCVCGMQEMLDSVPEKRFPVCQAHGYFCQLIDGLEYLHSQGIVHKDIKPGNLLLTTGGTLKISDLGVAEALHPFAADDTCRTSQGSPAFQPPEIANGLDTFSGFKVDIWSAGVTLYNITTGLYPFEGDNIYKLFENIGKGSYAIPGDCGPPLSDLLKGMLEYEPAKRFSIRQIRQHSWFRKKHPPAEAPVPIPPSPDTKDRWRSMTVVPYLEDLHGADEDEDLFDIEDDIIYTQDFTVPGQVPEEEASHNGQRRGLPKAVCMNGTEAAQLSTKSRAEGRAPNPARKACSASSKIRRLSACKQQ

[23] = target: Megakaryocyte-associated tyrosine-protein kinase (Homo sapiens) (UniProt P42679); assay: Inhibition of CTK (unknown origin) assessed as remaining activity at 1 uM by Kinome scan method relative to control; summary of the method: as §1

Chain of Serine/threonine-protein kinase 36 (Homo sapiens) (Q9NRP7 whole entry): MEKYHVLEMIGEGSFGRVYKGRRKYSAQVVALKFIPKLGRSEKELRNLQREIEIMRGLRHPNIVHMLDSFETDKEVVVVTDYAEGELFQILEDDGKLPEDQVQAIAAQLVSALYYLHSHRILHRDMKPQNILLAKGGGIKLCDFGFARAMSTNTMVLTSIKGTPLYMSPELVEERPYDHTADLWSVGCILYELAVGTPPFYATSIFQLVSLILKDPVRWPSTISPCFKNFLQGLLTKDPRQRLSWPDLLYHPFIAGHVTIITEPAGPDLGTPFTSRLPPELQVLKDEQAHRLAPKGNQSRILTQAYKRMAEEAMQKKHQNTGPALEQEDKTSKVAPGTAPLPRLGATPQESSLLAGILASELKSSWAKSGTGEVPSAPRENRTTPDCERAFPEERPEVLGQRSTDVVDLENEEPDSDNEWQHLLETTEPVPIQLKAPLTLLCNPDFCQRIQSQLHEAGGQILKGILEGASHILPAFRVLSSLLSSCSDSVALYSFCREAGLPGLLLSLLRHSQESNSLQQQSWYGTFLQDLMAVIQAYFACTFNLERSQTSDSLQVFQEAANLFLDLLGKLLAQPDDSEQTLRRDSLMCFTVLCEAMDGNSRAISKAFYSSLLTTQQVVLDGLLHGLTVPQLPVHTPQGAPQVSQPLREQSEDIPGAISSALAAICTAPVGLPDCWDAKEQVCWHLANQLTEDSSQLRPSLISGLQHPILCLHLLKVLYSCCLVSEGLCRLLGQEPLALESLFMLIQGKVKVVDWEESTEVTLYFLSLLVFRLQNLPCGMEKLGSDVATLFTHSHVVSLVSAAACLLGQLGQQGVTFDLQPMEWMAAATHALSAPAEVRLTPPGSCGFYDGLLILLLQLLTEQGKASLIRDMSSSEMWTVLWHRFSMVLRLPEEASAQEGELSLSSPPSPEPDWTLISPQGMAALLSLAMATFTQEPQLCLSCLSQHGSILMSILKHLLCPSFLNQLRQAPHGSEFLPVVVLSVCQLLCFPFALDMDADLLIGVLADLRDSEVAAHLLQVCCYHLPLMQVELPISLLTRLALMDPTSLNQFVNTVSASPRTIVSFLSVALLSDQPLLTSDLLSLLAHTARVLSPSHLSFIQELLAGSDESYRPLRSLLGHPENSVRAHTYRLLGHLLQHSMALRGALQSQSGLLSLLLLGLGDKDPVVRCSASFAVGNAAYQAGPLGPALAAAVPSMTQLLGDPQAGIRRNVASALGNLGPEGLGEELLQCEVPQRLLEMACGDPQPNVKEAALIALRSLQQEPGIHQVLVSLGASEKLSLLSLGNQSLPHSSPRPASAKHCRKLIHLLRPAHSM

CN1C(=O)c2sccc2N(C)c2nc(Nc3ccc(S(N)(=O)=O)cc3)ncc21
Activity [1]: 100% | Activity [2]: 86% | AUC(0-inf) [3]: 1040 ng·h/mL | pKd [4]: 7.47 | Activity [5]: 42% | Activity (HepG2): 5.12% | pIC50 [6]: 6.42 | Activity [7]: 100% | Activity [8]: 91% | Activity [9]: 85% | Activity [10]: 100% | pIC50 [11]: 5.39 | Activity [12]: 91% | Activity [13]: 100% | Activity [14]: 100% | Activity [15]: 100% | Activity [16]: 67% | Activity [17]: 85% | pIC50 [18]: 7.15 | Activity [19]: 82% | Activity [20]: 96% | Activity [21]: 97% | Activity [22]: 96% | Activity [23]: 59%
